Source: ChEMBL document CHEMBL1641522 (Bioorg Med Chem, 2011)
The source made the active and inactive calls. The calls are words filed in the database; no cut-off is given here.

What was measured:
HT-29 [1] = experiment: Cytotoxicity against human HT-29 cells after 72 hrs by XTT/PMS method; type: functional, cell-based; conditions: HT-29, 72 h
Outline: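 HT-29 colorectal adenocarcinoma cells in McCoy's 5A with 10% FBS, seeded at 5000 cells/well the day before. DMSO stocks serially diluted to 20 µM–2 pM final, exposed 72 h. XTT 0.1 mg/mL with 25 µM PMS added for 1 h. Formazan read at 492 nm, corrected at 690 nm. IC50 from triplicate experiments.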

Tubulin (Sus scrofa) [2] = target: T1, Tubulin (Sus scrofa) (UniProt P02554+P02550); experiment: Binding affinity to porcine tubulin at 2 uM incubated for 30 mins followed by UV irradiation at 365 nm at distance of 10 cm on ice by SDS-PAGE analysis in presence of D-biotin; type: protein assay
T1 sequence (P02550 whole entry, looked up): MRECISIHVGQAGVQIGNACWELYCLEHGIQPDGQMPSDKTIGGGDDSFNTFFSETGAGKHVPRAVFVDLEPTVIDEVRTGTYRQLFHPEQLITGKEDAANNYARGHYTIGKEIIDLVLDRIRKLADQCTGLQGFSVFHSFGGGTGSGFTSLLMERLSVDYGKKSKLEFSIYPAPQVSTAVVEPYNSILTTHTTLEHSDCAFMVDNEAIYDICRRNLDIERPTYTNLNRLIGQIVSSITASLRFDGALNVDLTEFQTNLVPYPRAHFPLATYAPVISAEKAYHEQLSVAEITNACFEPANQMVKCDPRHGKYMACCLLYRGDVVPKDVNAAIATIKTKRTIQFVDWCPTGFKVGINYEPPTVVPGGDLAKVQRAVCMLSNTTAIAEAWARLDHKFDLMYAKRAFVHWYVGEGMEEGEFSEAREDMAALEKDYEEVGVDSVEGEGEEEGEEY
T1 sequence (P02554 whole entry, looked up): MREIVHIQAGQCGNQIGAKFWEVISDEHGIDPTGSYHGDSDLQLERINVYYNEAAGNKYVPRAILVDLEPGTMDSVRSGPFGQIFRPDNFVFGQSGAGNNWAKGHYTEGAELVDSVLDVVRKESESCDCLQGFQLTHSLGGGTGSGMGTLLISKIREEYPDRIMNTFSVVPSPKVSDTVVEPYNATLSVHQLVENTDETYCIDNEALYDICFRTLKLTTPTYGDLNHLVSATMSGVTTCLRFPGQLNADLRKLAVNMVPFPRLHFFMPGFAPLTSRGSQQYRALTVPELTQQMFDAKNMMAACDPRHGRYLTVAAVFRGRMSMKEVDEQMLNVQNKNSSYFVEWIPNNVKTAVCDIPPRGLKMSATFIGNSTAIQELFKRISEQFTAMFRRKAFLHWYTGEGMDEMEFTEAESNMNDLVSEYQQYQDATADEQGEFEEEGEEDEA
Outline: (§1)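 Competition labelling. […] Probe (2 µM, 2% DMSO final) was then added for 30 min at 37 °C. Irradiated at 365 nm, 10 cm, on ice for 30 s. Read by 10% SDS–PAGE and streptavidin–HRP/ECL blot.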

Tubulin (Sus scrofa) [3] = target: T1, Tubulin (Sus scrofa); experiment: Binding affinity to porcine tubulin at 2 uM incubated for 30 mins followed by UV irradiation at 365 nm at distance of 10 cm on ice by SDS-PAGE analysis in presence of plinabulin; type: protein assay; outline: as §1
Tubulin (Sus scrofa) [4] = target: T1, Tubulin (Sus scrofa); experiment: Binding affinity to porcine tubulin incubated for 30 mins followed by UV irradiation at 365 nm for 30 seconds at distance of 10 cm on ice by SDS-PAGE analysis; type: protein assay
Outline: (§2)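 Tubulin (2 µM) in MES buffer pH 6.8 with 1 mM GTP and 2% DMSO, incubated with compound 30 min at 37 °C. Irradiated at 365 nm, 10 cm, on ice, 0–30 s. Separated by 10% SDS–PAGE and blotted to PVDF. Labelled tubulin detected with streptavidin–HRP/ECL chemiluminescence.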

Tubulin = Tubulin (Sus scrofa, UniProt P02554+P02550); experiment: Binding affinity to porcine tubulin after 1 hr by spectrofluorometric analysis; type: protein assay
Outline: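 Purified porcine tubulin (0.5 µM) in MES buffer pH 6.8 at 37 °C, titrated with compound. Kd derived from the quenching titration.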

Tubulin (Sus scrofa) [5] = target: T1, Tubulin (Sus scrofa); experiment: Binding affinity to porcine tubulin at 2 uM incubated for 30 mins followed by UV irradiation at 365 nm at distance of 10 cm on ice by SDS-PAGE analysis; type: protein assay; conditions: TDE = time-dependent effect; outline: as §2
Tubulin (Sus scrofa) [6] = target: T1, Tubulin (Sus scrofa); experiment: Binding affinity to porcine tubulin at 2 uM incubated for 30 mins by SDS-PAGE analysis; type: protein assay; outline: as §2
Tubulin (Sus scrofa) [7] = target: T1, Tubulin (Sus scrofa); experiment: Ratio of compound Kd to plinabulin Kd for porcine tubulin; type: protein assay
Tubulin (Sus scrofa) [8] = target: T1, Tubulin (Sus scrofa); experiment: Binding affinity to porcine tubulin at 2 uM incubated for 30 mins followed by UV irradiation at 365 nm at distance of 10 cm on ice by SDS-PAGE analysis in presence of colchicine; type: protein assay; outline: as §1
HT-29 [9] = experiment: Ratio of compound IC50 to plinabulin IC50 for human HT-29 cells; type: functional

| Activity (Tubulin (Sus scrofa) [2]) | Activity (Tubulin (Sus scrofa) [3]) | Activity (Tubulin (Sus scrofa) [4]) | Kd (Tubulin) [nM] | Activity (Tubulin (Sus scrofa) [5]) | Activity (Tubulin (Sus scrofa) [6]) | Ratio (Tubulin (Sus scrofa) [7]) | Activity (Tubulin (Sus scrofa) [8]) | SMILES | IC50 (HT-29 [1]) [nM] | Ratio IC50 (HT-29 [9]) |
| --- | --- | --- | --- | --- | --- | --- | --- | --- | --- | --- |
|  |  |  |  |  |  |  |  | CC(C)(C)c1[nH]cnc1/C=c1\[nH]c(=O)/c(=C/c2ccccc2)[nH]c1=O [PLINABULIN] | 13.5 |  |
| inactive | inactive | Dose-dependent effect | 17900 | tde | inactive | 17 | inactive | CC(C)(Cc1cn(CCCNC(=O)CCCCCNC(=O)CCCCCNC(=O)CCCC[C@@H]2SC[C@@H]3NC(=O)N[C@@H]32)nn1)c1ocnc1/C=c1\[nH]c(=O)/c(=C/c2cccc(C(=O)c3ccccc3)c2)[nH]c1=O (stereo in doubt) | 9790 | 725 |
|  |  |  |  |  |  |  |  | COc1cc2c(c(OC)c1OC)-c1ccc(OC)c(=O)cc1[C@@H](NC(C)=O)CC2 [COLCHICINE] | 16.6 |  |
